Results: ChEMBL document CHEMBL1123093, “Synthesis and biological activity of 6-substituted mitosene analogues of the mitomycins” (J Med Chem, 1985)

Tests used:
[1] = tested on: Escherichia coli; assay: Phage induction (ILB) in Escherichia coli: ratio was reported at a dose of 0.8 ug/mL
[2] = Partition coefficient between octanol and phosphate buffer (pH 7.4) was observed for the compound; assay type: physicochemical
Outline: (§1)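 Partition coefficient measured as distribution between 1-octanol and pH 7.4 phosphate buffer, following the Hansch method.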

[3] = tested on: Escherichia coli; assay: Phage induction (ILB) in Escherichia coli: ratio was reported at a dose of 3.1 ug/mL
[4] = species on record: Mus musculus; assay: Antitumor activity in P388 mouse leukemia and maximum % T/C value was determined at optimal dose (OD); assay type: functional
Outline: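 P388 ascites leukemia: 10⁶ ascites cells implanted in female CDF₁ mice. Each dose level was given on day 1 only, to six mice per dose. Ten control mice received saline. Median survival time (MST) was recorded, and % T/C > 125 was taken as active.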

[5] = tested on: Escherichia coli; assay: Induction of phage in Escherichia coli(ILB) expressed as Ratio of plaques in treated bacterial cultures to those in control at a dose of 3.1 ug/mL; assay type: functional
Outline: (§2)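 Phage induction (ILB) in Escherichia coli: latent phage was activated in bacterial cultures exposed to compound at the stated concentration. Plaques (clear areas) were counted, and the value reported is plaques in treated culture divided by plaques in the untreated control.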

[6] = Partition coefficient between octanol and phosphate buffer (pH 7.4) was observed for the compound at pH 7.4.; assay type: physicochemical
Outline: as §1

[7] = tested on: Escherichia coli; assay: Induction of phage in Escherichia coli(ILB) expressed as Ratio of plaques in treated bacterial cultures to those in control at a dose of 0.8 ug/mL; assay type: functional
Outline: as §2

[8] = tested on: Mus musculus; assay: Antitumor activity against P388 mouse leukemia as maximum and average change in body weight was reported at a dose of 3.2 mg/kg per injection.; assay type: functional
[9] = tested on: Mus musculus; assay: Antitumor activity against P388 mouse leukemia as maximum and average change in body weight was reported at a dose of 25.6 mg/kg per injection.; assay type: functional
[10] = tested on: Mus musculus; assay: Antitumor activity against P388 mouse leukemia as maximum and median survival time as % T/C was reported at a dose of 6.4 mg/Kg per injection.; assay type: functional
Outline: (§3)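 P388 ascites, 10⁶ cells implanted in female CDF₁ mice. Six mice per dose; single treatment on day 1 only. Ten controls received saline. Survival recorded as median survival time; % T/C = treated vs control MST, with % T/C > 125 taken as active.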

[11] = tested on: Mus musculus; assay: Antitumor activity against P388 mouse leukemia as maximum and average change in body weight was reported at a dose of 6.4 mg/kg per injection.; assay type: functional
[12] = tested on: Mus musculus; assay: Antitumor activity against P388 mouse leukemia as maximum and median survival time as % T/C was reported at a dose of 12.8 mg/Kg per injection.; assay type: functional
Outline: as §3

[13] = tested on: Mus musculus; assay: Antitumor activity against P388 mouse leukemia as maximum and average change in body weight was reported at a dose of 12.8 mg/kg per injection.; assay type: functional
[14] = tested on: Mus musculus; assay: Antitumor activity against P388 mouse leukemia as maximum and median survival time as % T/C was reported at a dose of 3.2 mg/Kg per injection.; assay type: functional
Outline: as §3

[15] = tested on: Mus musculus; assay: Antitumor activity against P388 mouse leukemia as maximum and median survival time as % T/C was reported at a dose of 0.8 mg/Kg per injection.; assay type: functional
Outline: as §3

[16] = tested on: Mus musculus; assay: Antitumor activity against P388 mouse leukemia as maximum and average change in body weight was reported at a dose of 0.8 mg/kg per injection.; assay type: functional
[17] = tested on: Mus musculus; assay: Antitumor activity against P388 mouse leukemia as maximum and median survival time as % T/C was reported at a dose of 1.6 mg/Kg per injection.; assay type: functional
Outline: as §3

[18] = tested on: Mus musculus; assay: Antitumor activity against P388 mouse leukemia as maximum and average change in body weight was reported at a dose of 1.6 mg/kg per injection.; assay type: functional
[19] = tested on: Mus musculus; assay: Antitumor activity against P388 mouse leukemia as maximum and median survival time as % T/C was reported at a dose of 0.4 mg/Kg per injection.; assay type: functional
Outline: as §3

[20] = tested on: Mus musculus; assay: Antitumor activity against P388 mouse leukemia as maximum and median survival time as % T/C was reported at a dose of 4.8 mg/Kg per injection.; assay type: functional
Outline: as §3

[21] = tested on: Mus musculus; assay: Antitumor activity against P388 mouse leukemia as maximum and average change in body weight was reported at a dose of 0.4 mg/Kg per injection.; assay type: functional
[22] = tested on: Mus musculus; assay: Antitumor activity against P388 mouse leukemia as maximum and median survival time as % T/C was reported at a dose of 0.2 mg/Kg per injection.; assay type: functional
Outline: as §3

[23] = tested on: Mus musculus; assay: Antitumor activity against P388 mouse leukemia as maximum and average change in body weight was reported at a dose of 0.2 mg/kg per injection.; assay type: functional
[24] = tested on: Mus musculus; assay: Antitumor activity against P388 mouse leukemia as maximum and average change in body weight was reported at a dose of 4.8 mg/kg per injection.; assay type: functional

| SMILES | ILB [1] | logD [2] | ILB [3] | T/C [4] | Average weight change [8] | T/C [14] | further results |
| --- | --- | --- | --- | --- | --- | --- | --- |
| CNC(=O)OCc1c2c(n3c1C(OC(C)=O)CC3)C(=O)C(Cl)=C(OC)C2=O (centres undefined) | 12.1 | 2.08 | 27 |  |  |  |  |
| COC1=CC(=O)c2c(c(COC(N)=O)c3n2CCC3OC(C)=O)C1=O (centres undefined) | 11.9 | 0.72 | 18.6 | 111% |  |  |  |
| CNC(=O)OCc1c2c(n3c1C(OC(C)=O)CC3)C(=O)C(Br)=C(N)C2=O (centres undefined) |  |  |  |  |  |  | ILB [5]: 1.1; logD [6]: 1.15; ILB [7]: 1.2 |
| CNC(=O)OCc1c2c(n3c1C(OC(C)=O)CC3)C(=O)C(C)=C(OC)C2=O (centres undefined) | 16.6 | 2.39 | 34.1 | 180% | 1 g | 120% | Average weight change [9]: -0.2 g; T/C [10]: 135%; Average weight change [11]: 1.2 g; T/C [12]: 145%; Average weight change [13]: 0 g |
| COC1=C(C)C(=O)c2c(c(COC(N)=O)c3n2CCC3OC(C)=O)C1=O (centres undefined) | 13.2 | 1.54 | 24.5 | 165% | 0.3 g | 133% | T/C [15]: 114%; Average weight change [16]: 1 g; Average weight change [11]: 0.1 g; T/C [17]: 124%; Average weight change [18]: 0.6 g |
| CNC(=O)OCc1c2c(n3c1C(OC(C)=O)CC3)C(=O)C=C(N1CCCC1)C2=O (centres undefined) | 1 | 1.4 | 1 |  |  |  |  |
| CNC(=O)OCc1c2c(n3c1C(OC(C)=O)CC3)C(=O)C=C(OC)C2=O (centres undefined) | 6 | 1.19 | 10.1 | 106% |  |  |  |
| CNC(=O)OCc1c2c(n3c1C(OC(C)=O)CC3)C(=O)C(Br)=C(OC)C2=O (centres undefined) | 7.1 |  | 12.4 | 100% |  |  |  |
| CO[C@@]12[C@H](COC(N)=O)C3=C(C(=O)C(C)=C(N)C3=O)N1C[C@@H]1N[C@@H]12 [MITOMYCIN] |  |  |  |  | -0.7 g | 195% | T/C [19]: 130%; T/C [15]: 135%; Average weight change [16]: 0.5 g; T/C [17]: 150%; T/C [20]: 205%; Average weight change [21]: 0.3 g; Average weight change [18]: -0.2 g; T/C [22]: 120%; Average weight change [23]: 0.8 g; Average weight change [24]: -2.2 g |
